Assay outcomes (PubChem BioAssay)
L major viab = Leishmania major promastigote growth inhibition; Leishmania major promastigotes, resazurin fluorescence viability; inhibition, % at 10 µM; actives 9% (n = 200,000); AID 1063; in the data active = inhibition above about 50%;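 also: promastigotes grown with compound for 44 hours at 28 °C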
MT stabilize HCS = microtubule stabilizers in HeLa cells; HeLa tubulin immunostaining HCS, 24 h; share of cells brighter than vehicle mean+2SD; actives 0.83% (n = 200,000); % tubulin-high responders, % at 10 µM;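 active = plate Z-score above 3 for both tubulin-high and condensed-nucleus cell shares, with cell loss under 80%, at 10 µM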;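 also: anti alpha tubulin signal scored within the nucleus-defined area of each cell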
b-catenin transl = modulators of beta-catenin nuclear translocation; HeLa beta-catenin nuclear translocation, immunofluorescence imaging; nuclear translocation activity, % at 5 µM; actives 0.3% (n = 190,000);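 active = nuclear translocation activity above 50% at 5 µM, with a well cell count of 50 or more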;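 also: per-cell ratio of nuclear to cytoplasmic median beta-catenin stain intensity; plate controls were DMSO negative control for no effect and GSK-3 inhibitor IX positive control for full effect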
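Signal – beta-catenin immunofluorescence imaging with DAPI · Test system – human HeLa cell line · Dosing – 5 µM primary single dose, 0.1% DMSO, 0.02–20 µM confirmation series · Measure – % activation, nuclear-to-cytoplasmic median beta-catenin signal ratio per cell · Incubation – 24 h compound exposure at 37°C, 5% CO2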
CHOP inh = blocks CHOP induction under ER stress; inhibition, % at 10 µM; CHO-K1 CHOP-promoter luciferase, tunicamycin-induced, 15-18 h; actives 3.8% (n = 220,000);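 active = compounds that reduced the stress-induced luciferase reporter signal by more than about 70% of percent inhibition, limit read from the data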;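 also: 0% = tunicamycin plus vehicle and 100% = wells without tunicamycin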
Dynein transport = blocks dynein driven cargo transport along microtubules | 3617.4 mouse cells, GR-EGFP nuclear translocation imaging; test concentration mostly 20 µM; stimulated with dexamethasone, 1 µM; stronger effect = lower value | z-score, hits read low | actives 0.47% (n = 220,000) | AID 1381;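 active = plate z-score of nuclear minus cytoplasmic receptor signal below a set negative limit, without overly bright fluorescence or cell loss, cut at about -3.5 in these data, passing the limit was not always enough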;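 also: z-score of nuclear minus cytoplasmic ring GR-EGFP intensity difference per well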
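medium = tetracycline-free induction medium containing charcoal-stripped FBS | also added = 1.0 µM final dexamethasone stimulus | schedule = 48 h induction, 1 h compound, 30 min dex at 37 °C | technique = fixed, Hoechst-stained cells imaged at 10x for EGFP | measure = GR-EGFP nuclear translocation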
Autophagy HCS = alters autophagy in cells; calls only at 10 µM (by protocol); AID 463193; MEF GFP-LC3 puncta imaging; test concentration mostly 10 µM; actives 0.98% (n = 190,000);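 active = percentage of spot-positive cells more than 3 SD above its plate mean, without a fluorescence outlier flag or 80% toxicity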;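 also: spot-positive cell cutoff set from DMSO-treated cells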
Starred values were filed as active, the others as inactive; i = inactive; x = no result shown; + = active, no number. This is a sample that favours compounds with a hit; in the whole collection about 12% have one here.

SMILES | L major viab | MT stabilize HCS | b-catenin transl | CHOP inh | Dynein transport | Autophagy HCS
CCOc1ccc2nc(SCC(=O)NC(=O)NCc3ccco3)sc2c1 | 4.3 | 2.0 | -3.2 | 74.6* | 0.803 | i
OC1CCCN(Cc2c3ccccc3cc3ccccc23)C1 (centres undefined) | 77.7* | 2.5 | x | 21.6 | 0.567 | i
CCCN1CCN(S(=O)(=O)c2ccc3c(c2)OCCO3)CC1 | 18.6 | 5.4 | -4.8 | 5.3 | 0.136 | i
O=C(c1ccc(COc2ccccc2Cl)o1)N1N=C(C(F)F)CC1(O)C(F)F (centres undefined) | -3.6 | 3.1 | -0.2 | 74.7* | -0.302 | i
c1ccc(-c2csc3nnc(SCc4ccc5c(c4)OCCO5)n23)cc1 | 56.3* | 4.2 | -1.6 | 8.0 | -0.414 | i
CSCC(=O)N1CCCC(CO)(Cc2ccccc2C)C1 (centres undefined) | -5.2 | 2.2 | 1.1 | 2.4 | -0.503 | i
COC(=O)c1sc(S(=O)(=O)Nc2ccc(C)c(C)c2)c(C(=O)OC)c1C | 5.8 | 4.4 | 0.6 | 0.8 | 1.21 | i
CC1/C(=N/O)CC(c2ccccc2)NC1c1ccccc1 (centres undefined) | 1.5 | 1.5 | x | 47.4 | -0.312 | i
Cc1nc(NC(=O)CC(C)C)sc1-c1csc(Nc2ccc(Cl)cc2Cl)n1 | 8.1 | 2.7 | 6.0 | 26.2 | 1.38 | i
CS(=O)(=O)N(CC(=O)Nc1ccccc1C(=O)NCCc1ccccc1)c1ccc2c(c1)OCCO2 | 99.1* | 1.5 | 1.1 | -10.2 | 1.7 | i
O=C(CN(Cc1ccccc1)S(=O)(=O)c1ccc2c(c1)OCCO2)N/N=C/c1ccc(F)cc1 | 8.1 | 2.3 | -2.6 | 49.4 | 0.43 | i
O=C(CCN1CCN(Cc2ccccc2)CC1)Nc1cccc(Cl)c1 | 89.0* | 1.7 | -5.6 | 50.4 | -0.665 | i
C=CCOc1nc2c(c(=O)n(Cc3ccc(Cl)c(Cl)c3)c(=O)n2C)n1C | -1.7 | 4.3 | x | x | 1.22 | i
O=C1NC(=S)N(C(=O)c2ccc(F)cc2)/C1=C/c1ccccc1 | -0.5 | 3.4 | 0.0 | 66.8 | 0.0973 | i
O=Cc1ccccc1Oc1ccccc1 | 1.3 | 1.5 | -4.3 | 4.0 | -0.359 | i
Oc1c(C(c2ccccn2)N2CCCCC2)cc(Cl)c2cccnc12 (centres undefined) | 74.4* | 3.6 | 2.1 | -7.5 | -1.64 | i
O=C(Cc1nn[nH]n1)NCc1ccccc1Cl | -5.2 | 1.7 | 1.3 | -14.4 | 1.55 | i
COc1ccc(NC(=O)C(c2cc3c(cc2[N+](=O)[O-])OCO3)N(C)c2ccccc2)cc1 (centres undefined) | 81.4* | 2.2 | 2.9 | 51.2 | 0.596 | i
CCOC(=O)C1CCN(CCC(=O)Nc2ccccc2Cl)CC1 | 77.7* | 2.6 | -2.1 | 19.4 | -0.109 | i
Cc1nn(CC(=O)NCc2ccc(-n3cccn3)cc2)c(C)c1[N+](=O)[O-] | -2.4 | 3.0 | x | 10.5 | -0.883 | i
COc1cccc(-n2nc(-c3ccnn3-c3ccc(F)cc3)c(=O)n(C)c2=O)c1 | 51.8* | 2.0 | x | -0.3 | 0.287 | i
COc1ccc2nc(C)cc(SCC(=O)N/N=C/c3c(OC)ccc4ccccc34)c2c1 | 71.0* | 1.6 | 1.5 | 30.0 | 0.105 | i
CN1CCN(NC(=O)c2cccc(C(F)(F)F)c2)CC1 | x | x | 0.7 | -10.9 | 1.48 | x
Cc1cc(Cl)c(OCCN2C(=O)NC(C)(C)C2=O)c(Br)c1 | 63.1* | 2.6 | x | 41.3 | 0.238 | i
c1ccc2c(c1)nc(NCc1ccc3c(c1)OCO3)n2CCN1CCOCC1 | 2.6 | 3.0 | -0.1 | -9.2 | -0.366 | i
SMILES | L major viab | MT stabilize HCS | b-catenin transl | CHOP inh | Dynein transport | Autophagy HCS
Oc1ccc(/C=C/c2ccc3ccccc3n2)cc1 | 17.5 | 4.0 | 5.0 | 57.9 | -0.601 | i
CCc1ccc(NC(=O)C(C)OC(=O)CCC(=O)c2cccs2)cc1 (centres undefined) | 46.2 | 1.7 | -3.8 | 25.8 | 0.477 | i
CSc1nnc2c(n1)OC(c1ccccn1)N(C(C)=O)c1ccccc1-2 (centres undefined) | -2.4 | 3.0 | 3.1 | -11.3 | -0.621 | i
Oc1ccc(NCc2ccccc2OCc2ccccc2F)cc1 | 100.0* | 3.0 | 1.1 | 85.2* | -0.0231 | i
C=CCNCCCCOc1ccc(Br)cc1C | 98.6* | 2.7 | 0.0 | 46.2 | -0.541 | i
COc1ccccc1Nc1ncnc2ccccc12 | 34.1 | 1.5 | -0.6 | -10.0 | -0.293 | i
